Measured values: ChEMBL document CHEMBL1146459, “Production of biologically active taxoids by a callus culture of Taxus cuspidata” (2004)

Legend:
[1] = test system: MKN-74; experiment: Growth inhibition of human MKN74 cells after 48 hrs by SRB assay; type: functional; conditions: MKN-74, 48 h
[2] = test system: MKN-7; experiment: Growth inhibition of human MKN7 cells after 48 hrs by SRB assay; type: functional; conditions: MKN-7, 48 h
[3] = test system: SNB-75; experiment: Growth inhibition of human SNB75 cells after 48 hrs by SRB assay; type: functional; conditions: SNB-75, 48 h
[4] = test system: NCI-H23; experiment: Growth inhibition of human NCI-H23 cells after 48 hrs by SRB assay; type: functional; conditions: NCI-H23, 48 h
[5] = Reversal of multidrug resistance in human 2780AD cells assessed as [3H]vincristine accumulation at 1 ug/mL after 2 hrs relative to verapamil; type: functional, A2780 ADR
[6] = test system: OVCAR-3; experiment: Growth inhibition of human OVCAR-3 cells after 48 hrs by SRB assay; type: functional; conditions: OVCAR-3, 48 h
[7] = test system: SF-295; experiment: Growth inhibition of human SF295 cells after 48 hrs by SRB assay; type: functional; conditions: SF-295, 48 h
[8] = test system: St-4; experiment: Growth inhibition of human St-4 cells after 48 hrs by SRB assay; type: functional; conditions: St-4, 48 h
[9] = Growth inhibition of human HBC5 cells after 48 hrs by SRB assay; type: functional; conditions: HBC5, 48 h
[10] = test system: DMS-273; experiment: Growth inhibition of human DMS273 cells after 48 hrs by SRB assay; type: functional; conditions: DMS-273, 48 h
[11] = test system: SNB-78; experiment: Growth inhibition of human SNB78 cells after 48 hrs by SRB assay; type: functional; conditions: SNB-78, 48 h
[12] = test system: SF-268; experiment: Growth inhibition of human SF268 cells after 48 hrs by SRB assay; type: functional; conditions: SF-268, 48 h
[13] = Reversal of multidrug resistance in human 2780AD cells assessed as [3H]vincristine accumulation at 10 ug/mL after 2 hrs relative to verapamil; type: functional, A2780 ADR
[14] = test system: MDA-MB-231; experiment: Growth inhibition of human MDA-MB-231 cells after 48 hrs by SRB assay; type: functional; conditions: MDA-MB-231, 48 h
[15] = test system: ACHN; experiment: Growth inhibition of human ACHN cells after 48 hrs by SRB assay; type: functional
[16] = Reversal of multidrug resistance in human 2780AD cells assessed as [3H]vincristine accumulation at 10 ug/mL after 2 hrs relative to control; type: functional, A2780 ADR
Method in brief: (§1)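 Multidrug-resistant human ovarian cancer 2780AD cells were exposed to taxoids at 0.1, 1 or 10 µg/mL. Radiolabelled vincristine accumulated in the cells was measured as dpm/well, using means of triplicate determinations. Results are expressed as % of vincristine accumulated relative to the control experiment. They were also scored on a seven-level index according to the range of relative accumulation.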

[17] = test system: HCC 2998; experiment: Growth inhibition of human HCC2998 cells after 48 hrs by SRB assay; type: functional; conditions: HCC 2998, 48 h
[18] = Reversal of multidrug resistance in human 2780AD cells assessed as [3H]vincristine accumulation at 0.1 ug/mL after 2 hrs relative to verapamil; type: functional, A2780 ADR
[19] = test system: MCF7; experiment: Growth inhibition of human MCF7 cells after 48 hrs by SRB assay; type: functional; conditions: MCF7, 48 h
[20] = Reversal of multidrug resistance in human 2780AD cells assessed as [3H]vincristine accumulation at 1 ug/mL after 2 hrs relative to control; type: functional, A2780 ADR; method in brief: as §1
[21] = test system: DMS-114; experiment: Growth inhibition of human DMS114 cells after 48 hrs by SRB assay; type: functional; conditions: DMS-114, 48 h
[22] = test system: MKN-45; experiment: Growth inhibition of human MKN45 cells after 48 hrs by SRB assay; type: functional; conditions: MKN-45, 48 h
[23] = read-out: LC50 (the source's name)
[24] = read-out: pLC50 (the source's name) (converted)

C=C1[C@@H](OC(C)=O)CC[C@@]2(C)C[C@H](OC(C)=O)C3=C(C)C[C@H](OC(=O)C(C)CC)[C@@H]([C@@H](OC(C)=O)[C@H]12)C3(C)C (stereo partly drawn)
GI50 ([1]; read-out: GI50): 30 µM | CC50 [1, 23]: > 100 µM | TGI ([1]; read-out: TGI): > 100 µM | GI50 ([1]; read-out: pGI50 (converted)): 30.2 µM | CC50 [1, 24]: 100 µM | TGI ([1]; read-out: pTGI (converted)): 100 µM | GI50 ([2]; read-out: GI50): 18 µM | CC50 [2, 23]: > 100 µM | TGI ([2]; read-out: TGI): 93 µM | GI50 ([2]; read-out: pGI50 (converted)): 18.2 µM | CC50 [2, 24]: 100 µM | TGI ([2]; read-out: pTGI (converted)): 93.3 µM | CC50 [3, 23]: > 100 µM | TGI ([3]; read-out: TGI): 55 µM | GI50 ([3]; read-out: pGI50 (converted)): 8.91 µM | CC50 [3, 24]: 100 µM | TGI ([3]; read-out: pTGI (converted)): 55 µM | GI50 ([4]; read-out: GI50): 23 µM | CC50 [4, 23]: > 100 µM | TGI ([4]; read-out: TGI): 69 µM | GI50 ([4]; read-out: pGI50 (converted)): 22.9 µM | CC50 [4, 24]: 100 µM | TGI ([4]; read-out: pTGI (converted)): 69.2 µM | Activity [5]: 123% | GI50 ([6]; read-out: GI50): 21 µM | CC50 [6, 23]: > 100 µM | TGI ([6]; read-out: TGI): 99 µM | GI50 ([6]; read-out: pGI50 (converted)): 20.4 µM | CC50 ([6]; read-out: pLC50 (converted)): > 100 µM | TGI ([6]; read-out: pTGI (converted)): 100 µM | GI50 ([7]; read-out: GI50): 21 µM | CC50 [7, 23]: > 100 µM | TGI ([7]; read-out: TGI): > 100 µM | GI50 ([7]; read-out: pGI50 (converted)): 21.4 µM | TGI ([7]; read-out: pTGI (converted)): 100 µM | GI50 ([8]; read-out: GI50): 33 µM | CC50 [8, 23]: > 100 µM | TGI ([8]; read-out: TGI): > 100 µM | GI50 ([8]; read-out: pGI50 (converted)): 33.1 µM | CC50 [8, 24]: 100 µM | TGI ([8]; read-out: pTGI (converted)): 100 µM | GI50 ([9]; read-out: GI50): 25 µM | CC50 [9, 23]: > 100 µM | TGI ([9]; read-out: TGI): > 100 µM | GI50 ([9]; read-out: pGI50 (converted)): 25.1 µM | CC50 [9, 24]: 100 µM | TGI ([9]; read-out: pTGI (converted)): 100 µM | GI50 ([10]; read-out: GI50): 22 µM | CC50 [10, 23]: > 100 µM | TGI ([10]; read-out: TGI): > 100 µM | GI50 ([10]; read-out: pGI50 (converted)): 22.4 µM | CC50 [10, 24]: 100 µM | TGI ([10]; read-out: pTGI (converted)): 100 µM | GI50 ([11]; read-out: GI50): 50 µM | CC50 [11, 23]: > 100 µM | TGI ([11]; read-out: TGI): > 100 µM | GI50 ([11]; read-out: pGI50 (converted)): 50.1 µM | TGI ([11]; read-out: pTGI (converted)): 100 µM | GI50 ([12]; read-out: GI50): 74 µM | CC50 [12, 23]: > 100 µM | TGI ([12]; read-out: TGI): > 100 µM | GI50 ([12]; read-out: pGI50 (converted)): 74.1 µM | CC50 [12, 24]: 100 µM | TGI ([12]; read-out: pTGI (converted)): 100 µM | Activity [13]: 132% | GI50 ([14]; read-out: GI50): 18 µM | CC50 [14, 23]: > 100 µM | TGI ([14]; read-out: TGI): > 100 µM | GI50 ([14]; read-out: pGI50 (converted)): 18.2 µM | TGI ([14]; read-out: pTGI (converted)): 100 µM | GI50 ([15]; read-out: GI50): 28 µM | CC50 [15, 23]: > 100 µM | TGI ([15]; read-out: TGI): > 100 µM | GI50 ([15]; read-out: pGI50 (converted)): 28.2 µM | CC50 [15, 24]: 100 µM | TGI ([15]; read-out: pTGI (converted)): 100 µM | Activity [16]: 701% | GI50 ([17]; read-out: GI50): 27 µM | CC50 [17, 23]: > 100 µM | TGI ([17]; read-out: TGI): > 100 µM | GI50 ([17]; read-out: pGI50 (converted)): 27.5 µM | CC50 [17, 24]: 100 µM | TGI ([17]; read-out: pTGI (converted)): 100 µM | Activity [18]: 95% | GI50 ([19]; read-out: GI50): 24 µM | CC50 [19, 23]: > 100 µM | TGI ([19]; read-out: TGI): 93 µM | GI50 ([19]; read-out: pGI50 (converted)): 24 µM | CC50 ([19]; read-out: pLC50 (converted)): > 100 µM | TGI ([19]; read-out: pTGI (converted)): 93.3 µM | Activity [20]: 256% | GI50 ([21]; read-out: GI50): 10 µM | CC50 [21, 23]: > 100 µM | TGI ([21]; read-out: TGI): 57 µM | GI50 ([21]; read-out: pGI50 (converted)): 10 µM | CC50 [21, 24]: 100 µM | TGI ([21]; read-out: pTGI (converted)): 57.5 µM | GI50 ([22]; read-out: GI50): 27 µM | CC50 [22, 23]: > 100 µM | TGI ([22]; read-out: TGI): > 100 µM | GI50 ([22]; read-out: pGI50 (converted)): 26.9 µM | CC50 [22, 24]: 100 µM | TGI ([22]; read-out: pTGI (converted)): 100 µM
